Assay results taken from publication PMC4183664 (Journal of the American Chemical Society, 2014).

How the values were obtained:
[1] = system: SW-480 colon cancer cells; test: Effect of GLUT1 inhibitors on internalization of BLM-Cy5**; format: cell-based; details: pretreatment with different concentrations of inhibitor, 37 °C, 2 h, then 25 μM dye-labeled conjugate 44; 2 s exposure
In short: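 SW480 cells kept in RPMI 1640 with 10% FBS and 1% pen-strep at 37 °C, 5% CO2. Seeded on glass chamber slides at 5000 cells/well for 48 h. At 70% confluence, rinsed with PBS and switched to phenol-red-free RPMI. Pretreated 2 h at 37 °C with cytochalasin B or phloretin, then 25 μM Cy5-labeled conjugate for 1 h at 37 °C. PBS-washed, fixed 5 min in 4% paraformaldehyde, DAPI-mounted, imaged through Cy5 filter with 40× oil objective; cells counted.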

[2] = system: DU145 human prostate cancer cells; test: MTT cytotoxicity assay; format: cell-based; details: 24 h incubation, four concentrations, 5% DMSO, MTT read at 560 nm
In short: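 DU145 cells grown in log phase in MEM with 10% FBS and 1% pen-strep. Trypsinized, seeded at 5000 cells/well and incubated 24 h. Medium replaced with compound-containing medium (5% DMSO final) for 24 h. MTT solution (5 mg/mL in PBS, pH 7.4) added for 3 h at 37 °C. Crystals dissolved in DMSO; absorbance read at 560 nm, reference 670 nm. Viability = OD560/[OD560(positive control) − OD560(negative control)], with linear fit.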

[3] = system: supercoiled pSP64 plasmid DNA; test: Relaxation of supercoiled pSP64 plasmid DNA by Fe; format: biochemical; details: Fe(II) chelate; pSP64, 50 mM Tris-HCl pH 8.0, 25 °C, 30 min; agarose gel
In short: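 200 ng supercoiled pSP64 treated with freshly prepared Fe2+ (from ferrous ammonium sulfate) plus compound at 2 or 4 μM, in 50 mM Tris-HCl pH 8.0, 25 °C for 30 min. Quenched with glycerol/bromophenol blue loading buffer. Run on 1% agarose gel in 9 mM Tris-borate pH 8.3 with 320 μM Na2EDTA, 96 V for 2 h. Stained 1 h with 0.5 μg/mL ethidium bromide, destained in water, viewed under UV. Cleaved DNA given as percent of total per lane.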

supercoiled DNA = details: relative to BLM; cited from earlier work

Row | Compound | inhibition of BLM-Cy5** (44) binding/uptake [1] | cytotoxicity toward cultured DU145 cells (cell viability, MTT) [2] | extent of double-strand cleavage of plasmid DNA [3] | double-strand DNA cleavage (supercoiled DNA) | potency of supercoiled DNA relaxation, fold less than for BLM (supercoiled DNA)
1 | C=C1[C@@H](C)[C@H]2[C@H](Cc3ccccc3)NC(=O)[C@]23OC(=O)/C=C/[C@H](O)CCC[C@@H](C)C/C=C/[C@H]3[C@@H]1O [cytochalasin B] | substantial and dose-dependent inhibition |  |  |  | 
2 | O=C(CCc1ccc(O)cc1)c1c(O)cc(O)cc1O [phloretin] | substantial and dose-dependent inhibition |  |  |  | 
3 | bleomycin A5 [BLM A5] |  | the most potent of the derivatives tested |  |  | 
4 | deglycobleomycin A5 [deglycoBLM A5] |  | cytotoxic to DU145 cells but much less so than BLM A5 | minimal double-strand cleavage of plasmid DNA | much less double-strand cleavage is apparent | 2–3 fold
